According to PubChem BioAssay:
Calls of active or inactive are those of the source.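 Rule for the calls, unless noted: active = potentiation averaged over duplicate wells exceeding buffer-only control mean by more than 3 SD; inactive = the rest.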

How the values were obtained:
[1] = nonspecific flux increase, KCNQ1-free cells – parental CHO cells, counter-screen for KCNQ1 potentiator project (AID 493006;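 active = duplicate-averaged activation above buffer control mean plus 5 SD of those controls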); conditions: parental CHO-K1 cells, FluxOR thallium flux, at 10 µM; stronger effect = higher value
How it was run: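 Benchmarks – buffer and R-L3 controls · Assay system – untransfected host CHO-K1 cells with FluxOR thallium dye · Measure – fluorescence change ratio scaled 0% buffer, 100% R-L3 · Technique – kinetic thallium-flux fluorescence · Timing – overnight 37 °C plating, 90 min RT dye, 20 min compound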

[2] = target: Potassium voltage-gated channel subfamily KQT member 1 (Homo sapiens) (UniProt P51787); test: enhancement of KCNQ1 channel thallium flux – FluxOR thallium flux, CHO cells, duplicates, confirmation (AID 493007); conditions: KCNQ1 cell line, FluxOR thallium flux fluorescence, at 10 µM; stronger effect = higher value, % of reference activator effect, buffer zero;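 for outcome: cells depolarized by a potassium plus thallium sulfate stimulus after compound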
Potassium voltage-gated channel subfamily KQT member 1 (Homo sapiens), sequence (P51787 whole entry, looked up): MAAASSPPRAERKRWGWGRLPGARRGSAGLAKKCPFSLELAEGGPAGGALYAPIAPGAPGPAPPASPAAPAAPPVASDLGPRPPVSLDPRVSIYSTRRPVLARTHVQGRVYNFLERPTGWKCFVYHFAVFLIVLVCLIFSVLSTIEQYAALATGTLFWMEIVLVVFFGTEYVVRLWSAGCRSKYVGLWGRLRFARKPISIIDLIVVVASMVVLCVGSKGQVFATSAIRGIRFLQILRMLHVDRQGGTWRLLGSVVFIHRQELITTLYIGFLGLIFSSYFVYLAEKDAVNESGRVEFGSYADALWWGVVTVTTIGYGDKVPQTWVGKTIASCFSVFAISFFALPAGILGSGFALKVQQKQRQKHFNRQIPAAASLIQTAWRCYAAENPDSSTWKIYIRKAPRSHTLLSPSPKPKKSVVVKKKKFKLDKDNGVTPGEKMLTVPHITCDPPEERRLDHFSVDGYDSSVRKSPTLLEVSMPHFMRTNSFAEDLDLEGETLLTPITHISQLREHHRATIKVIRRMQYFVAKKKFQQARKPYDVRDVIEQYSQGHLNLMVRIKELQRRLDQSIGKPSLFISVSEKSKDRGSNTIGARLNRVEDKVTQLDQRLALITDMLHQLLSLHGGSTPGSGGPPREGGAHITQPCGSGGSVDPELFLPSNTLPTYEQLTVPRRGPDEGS
How it was run: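 Material: CHO cells stably expressing the KCNQ1 potassium channel / Times: dye 90 min then compound 20 min, both at room temperature / Detection: kinetic thallium influx fluorescence with FluxOR dye, 10 s baseline, 110 s post-stimulus / Benchmarks: buffer-only wells as 0% and R-L3 activator as 100% / Replicates: each compound tested in duplicate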

[3] = target: Potassium voltage-gated channel subfamily KQT member 2 (Rattus norvegicus) (UniProt O88943); test: KCNQ2 thallium flux enhancement – KCNQ2-CHO-K1 cells, selectivity assay for KCNQ1 potentiator project (AID 493009;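 active = mean duplicate potentiation above the buffer control mean plus 5 SD of buffer wells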;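 note: assay conditions were tuned for KCNQ1 rather than KCNQ2 modulators; signal is max minus min fluorescence divided by baseline after thallium stimulus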); conditions: FluxOR thallium flux fluorescence, at 10 µM; stronger effect = higher value, scaled: buffer 0, activator control 100
Potassium voltage-gated channel subfamily KQT member 2 (Rattus norvegicus), sequence (O88943 whole entry, looked up): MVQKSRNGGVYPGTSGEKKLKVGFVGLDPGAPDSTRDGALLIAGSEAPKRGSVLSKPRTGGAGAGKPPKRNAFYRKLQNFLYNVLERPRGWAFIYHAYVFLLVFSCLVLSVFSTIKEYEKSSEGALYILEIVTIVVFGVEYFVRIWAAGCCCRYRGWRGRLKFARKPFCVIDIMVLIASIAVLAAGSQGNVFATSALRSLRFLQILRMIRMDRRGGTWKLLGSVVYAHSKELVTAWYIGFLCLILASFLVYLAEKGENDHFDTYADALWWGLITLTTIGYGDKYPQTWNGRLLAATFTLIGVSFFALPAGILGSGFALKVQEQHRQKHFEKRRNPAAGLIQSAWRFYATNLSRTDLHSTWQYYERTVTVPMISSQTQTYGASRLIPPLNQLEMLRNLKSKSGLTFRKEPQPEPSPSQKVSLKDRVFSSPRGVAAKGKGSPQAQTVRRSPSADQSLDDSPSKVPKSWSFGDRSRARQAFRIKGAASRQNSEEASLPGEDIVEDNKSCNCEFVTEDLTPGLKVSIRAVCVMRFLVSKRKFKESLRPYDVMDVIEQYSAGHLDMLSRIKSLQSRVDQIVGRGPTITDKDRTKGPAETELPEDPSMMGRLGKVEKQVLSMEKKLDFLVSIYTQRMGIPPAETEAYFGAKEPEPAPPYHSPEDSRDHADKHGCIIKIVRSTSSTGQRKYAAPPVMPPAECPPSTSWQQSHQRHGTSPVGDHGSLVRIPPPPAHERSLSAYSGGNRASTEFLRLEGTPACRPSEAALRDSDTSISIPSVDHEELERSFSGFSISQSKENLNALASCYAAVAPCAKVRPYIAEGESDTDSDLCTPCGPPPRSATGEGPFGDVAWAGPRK

[4] = target: Potassium voltage-gated channel subfamily KQT member 1 (Homo sapiens) (UniProt P51787); test: KCNQ1 activators by electrophysiology – IonWorks patch clamp, KCNQ1-CHO cells, orthogonal assay for KCNQ1 potentiator project, confirmation (AID 493184;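 active = current rise at least 3 SD above the untreated control mean in each of two repeat wells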;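 for current potentiation: percent change of the same well's current before compound addition so 0% = no change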); conditions: automated patch clamp current, at 10 µM; stronger effect = higher value
How it was run: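 Probe or stimulus: depolarizing pulse to +40 mV from -90 mV; Material: CHO cells carrying KCNQ1; Compound: one dose, 10 µM final; Signal: automated voltage clamp, amphotericin B perforated patch; Read-out basis: percent current increase versus pre-compound level; Buffer or medium: pH 7.4 external bath; Replication: duplicates.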

[5] = target: Potassium voltage-gated channel subfamily E member 1 (Homo sapiens) + Potassium voltage-gated channel subfamily KQT member 1 (Homo sapiens) (UniProt P15382+P51787); test: KCNQ1-E1 channel activation – thallium flux, CHO-K1 KCNQ1/E1 cells, selectivity assay for KCNQ1 potentiator project, confirmation (AID 493186;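 active = mean duplicate activation above the buffer control mean plus 5 SD of those controls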); conditions: FluxOR thallium flux, at 10 µM; stronger effect = higher value
Potassium voltage-gated channel subfamily E member 1 (Homo sapiens) + Potassium voltage-gated channel subfamily KQT member 1 (Homo sapiens), sequence (P51787 whole entry, looked up): as the sequence (P51787 whole entry, looked up) above
How it was run: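 system = KCNQ1/E1-expressing stable CHO-K1 cell line | doses = single compound concentration per well | times = dye 90 min, compound 20 min, room temperature | measured by = FluxOR Tl+ flux fluorescence, kinetic read | evaluation = fluorescence rise relative to baseline, as percent of R-L3 response above buffer | controls = buffer and R-L3 | replicates = duplicate wells per compound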

CCCCCCCCN1[C@@H](CC(C)=O)c2cc(C(F)(F)F)ccc2S1(=O)=O
inactive: outcome [1] | outcome [3] | outcome [4] | outcome [5]
active: potentiation [2] 60.5%

CC12CCC(C(=O)N(CSC(=S)N/N=C\c3ccccc3)C1=O)C2(C)C (stereo not given)
active: potentiation [2] 33.5%
inactive: outcome [1] | outcome [3] | outcome [4] | outcome [5]

CCN(CC)CCCNC(=O)c1c(O)c2cc(F)cc3c2n(c1=O)C(C)CC3 (stereo not given)
inactive: outcome [1] | outcome [2] | outcome [3] | outcome [4] | outcome [5]

S=c1[nH]nc(-c2ccc(Br)o2)n1Cc1ccccc1
inactive: outcome [1] | outcome [2] | outcome [3] | outcome [4] | outcome [5]

CC(C)c1ccc(OCC(=O)NNC(=S)NC(=O)c2cccs2)c(Br)c1
inactive: outcome [1] | outcome [3] | outcome [4] | outcome [5]
active: potentiation [2] 22%

Cc1ccc(NC(=S)c2nc3ccccc3s2)cc1
active: potentiation [2] 32%
inactive: outcome [1] | outcome [3] | outcome [4] | outcome [5]

Cn1cccc1C(=O)NNC(=O)COc1ccccc1F
inactive: outcome [1] | outcome [2] | outcome [3] | outcome [4] | outcome [5]

Oc1c(N=NC(=S)Nc2ccccc2F)c2ccccc2n1Cc1cccc(Cl)c1
inactive: outcome [1] | outcome [2] | outcome [3] | outcome [4] | outcome [5]

COc1cc2c(cc1NC(=O)CSc1nnc(COc3ccc(Cl)cc3)n1C)oc1ccccc12
inactive: outcome [1] | outcome [3] | outcome [4] | outcome [5]
active: potentiation [2] 49.5%

Cc1[nH]nc(SCC(=O)N2CCCCC2)c1[N+](=O)[O-]
inactive: outcome [1] | outcome [2] | outcome [3] | outcome [4] | outcome [5]

CC1CCCCC1NC(=S)NC(=O)c1sc2ccccc2c1Cl (stereo not given)
active: potentiation [2] 54%
inactive: outcome [1] | outcome [3] | outcome [4] | outcome [5]

CN(C)c1cccc(C(=O)N2CCCC(C(=O)c3cc(F)ccc3F)C2)c1 (stereo not given)
inactive: outcome [1] | outcome [2] | outcome [3] | outcome [4] | outcome [5]

O=C(NC(=S)NCCc1ccccc1)c1ccco1
inactive: outcome [1] | outcome [2] | outcome [3] | outcome [4] | outcome [5]

Nc1nnc(SCC(=O)N2CCN(c3ccccc3)CC2)n1-c1ccccc1
inactive: outcome [1] | outcome [2] | outcome [3] | outcome [4] | outcome [5]

Cn1ccnc1C(=O)c1cccc([N+](=O)[O-])c1
active: potentiation [2] 18.5%
inactive: outcome [1] | outcome [3] | outcome [4] | outcome [5]

Cc1ccc(C)c(NC(=S)NNC(=O)c2csc3c2CCCC3)c1
inactive: outcome [1] | outcome [3] | outcome [4] | outcome [5]
active: potentiation [2] 20.5%

Cc1cccc(C(=O)NN2C(=O)C3C(c4ccccc4)C=CC(c4ccccc4)C3C2=O)c1 (stereo not given)
inactive: outcome [1] | outcome [2] | outcome [3] | outcome [4] | outcome [5]

CCN(CC(=O)Nc1c(F)cccc1F)C(=O)C1CCN(C(=O)c2ccc(Cl)cc2)CC1
inactive: outcome [1] | outcome [2] | outcome [3] | outcome [4] | outcome [5]

COc1ccccc1C(=O)NNC(=O)C(=O)NC(C)C
inactive: outcome [1] | outcome [2] | outcome [3] | outcome [4] | outcome [5]

COc1cc(-c2noc(C)c2-c2ccc(N(C)C)nc2)cc(OC)c1OC
inactive: outcome [1] | outcome [2] | outcome [3] | outcome [4] | outcome [5]

O=C(NC(=S)Nc1cccc(Cl)c1N1CCCCC1)c1cccs1
inactive: outcome [1] | outcome [3] | outcome [4] | outcome [5]
active: potentiation [2] 54%

CC(=O)Nc1ccc(S(=O)(=O)Nc2nc3ccccc3nc2Nc2ccccc2)cc1
inactive: outcome [1] | outcome [2] | outcome [3] | outcome [4] | outcome [5]

COc1ccc(CCNC(=O)CCOc2cc(C)ccc2C)cc1OC
inactive: outcome [1] | outcome [2] | outcome [3] | outcome [4] | outcome [5]

O=C1C(Nc2ccc(O)cc2)=C/C(=N/S(=O)(=O)c2cccs2)c2ccccc21
active: potentiation [2] 17.5%
inactive: outcome [1] | outcome [3] | outcome [4] | outcome [5]

O=C(O)c1cc2cc(F)ccc2[nH]1
inactive: outcome [1] | outcome [2] | outcome [3] | outcome [4] | outcome [5]

C=CCNC(=S)NNC(=O)COc1c(Cl)cc(Cl)cc1Cl
inactive: outcome [1] | outcome [2] | outcome [3] | outcome [4] | outcome [5]

NC(=Nc1ccc(Cl)cc1)c1ccccc1
inactive: outcome [1] | outcome [2] | outcome [3] | outcome [4] | outcome [5]

Cn1cccc1/C=N/n1c(-c2ccc(Cl)cc2Cl)n[nH]c1=S
inactive: outcome [1] | outcome [2] | outcome [3] | outcome [4] | outcome [5]

Cc1ccc(NC(=S)NC(=O)c2ccc(-c3ccccc3)cc2)c(C)c1
inactive: outcome [1] | outcome [2] | outcome [3] | outcome [4] | outcome [5]

COc1ccc2c(c1)[nH]c1c(=O)n(/N=C/c3ccc(OC)c(CN4CCCC4)c3)cnc12
inactive: outcome [1] | outcome [2] | outcome [3] | outcome [4] | outcome [5]

CCC(C)N(C(=O)COC(=O)c1cc([N+](=O)[O-])ccc1N1CCOCC1)C1CCS(=O)(=O)C1 (stereo not given)
inactive: outcome [1] | outcome [2] | outcome [3] | outcome [4] | outcome [5]

COC(=O)c1sccc1NS(=O)(=O)c1ccc(F)cc1F
inactive: outcome [1] | outcome [2] | outcome [3] | outcome [4] | outcome [5]

C/C(=N\Nc1nc2ccccc2s1)c1ccc(Br)s1
inactive: outcome [1] | outcome [2] | outcome [3] | outcome [4] | outcome [5]

Cc1ccc(-n2ncc3c(=O)n(CC(=O)N4CCN(c5ccccc5F)CC4)cnc32)cc1C
inactive: outcome [1] | outcome [2] | outcome [3] | outcome [4] | outcome [5]

CCOC(=O)c1cc(C)sc1NC(=O)CN1CCN(C(=O)c2ccco2)CC1
inactive: outcome [1] | outcome [3] | outcome [4] | outcome [5]
active: potentiation [2] 17.5%

CN(C1CCCCC1)S(=O)(=O)c1ccc(NC(=S)NC(=O)c2cccs2)cc1
inactive: outcome [1] | outcome [4] | outcome [5]
active: potentiation [2] 30% | potentiation [3] 155%

CCn1c(O)c(N=NC(=S)NCC2CCCO2)c2ccccc21 (stereo not given)
inactive: outcome [1] | outcome [2] | outcome [3] | outcome [4] | outcome [5]

S=C(NCCc1ccccc1)N1CCn2cccc2C1c1cccnc1 (stereo not given)
inactive: outcome [1] | outcome [3] | outcome [4] | outcome [5]
active: potentiation [2] 18.5%

CCOC(=O)N/C(N)=N/c1nc2ccccc2s1
inactive: outcome [1] | outcome [2] | outcome [3] | outcome [4] | outcome [5]

Cc1ccc(-c2nnc(SCC(=O)N/N=C/c3ccccc3C(=O)O)n2-c2ccc(Cl)cc2)cc1
inactive: outcome [1] | outcome [2] | outcome [3] | outcome [4] | outcome [5]

Cc1ccc(-n2c(C)cc(/C=N/NC(=O)c3ccncc3)c2C)cc1C
active: potentiation [2] 30%
inactive: outcome [1] | outcome [3] | outcome [4] | outcome [5]

CC(=O)Nc1ccc(/C=N/NC(=O)c2cccc(S(=O)(=O)N3CCOCC3)c2)cc1
inactive: outcome [1] | outcome [2] | outcome [3] | outcome [4] | outcome [5]

O=c1cc(-c2ccccc2)nc2cc(-c3ccco3)[nH]n12
inactive: outcome [1] | outcome [2] | outcome [3] | outcome [4] | outcome [5]

CCn1c(=S)sc2nc(C)sc21
inactive: outcome [1] | outcome [2] | outcome [3] | outcome [4] | outcome [5]

O=C(Nc1nnc(-c2ccccc2)o1)c1cc(Cl)sc1Cl
active: potentiation [3] 148%
inactive: outcome [1] | outcome [2] | outcome [4] | outcome [5]

COc1cccc(C(=O)CC(=O)C(=O)Nc2ccc(C)cc2Cl)c1
inactive: outcome [1] | outcome [2] | outcome [3] | outcome [4] | outcome [5]

O=C(NCC(c1cccs1)N1CCOCC1)C1CCN(S(=O)(=O)c2cccc(C(F)(F)F)c2)CC1 (stereo not given)
inactive: outcome [1] | outcome [2] | outcome [3] | outcome [4] | outcome [5]

O=C(N/N=C/c1ccc2cccc(OCc3ccccc3)c2n1)c1ccc(Br)cc1
active: potentiation [2] 23%
inactive: outcome [1] | outcome [3] | outcome [4] | outcome [5]

O=C(Nc1ccc(Cl)cc1C(F)(F)F)C(Sc1cccc[n+]1[O-])c1ccccc1 (stereo not given)
inactive: outcome [1] | outcome [2] | outcome [3] | outcome [4] | outcome [5]

COc1cccc(/C=N/n2c(SC)nnc2-c2ccccc2)c1O
inactive: outcome [1] | outcome [2] | outcome [3] | outcome [4] | outcome [5]

CC1CC(=S)Nc2ccccc2N1C(=O)Nc1ccccc1 (stereo not given)
inactive: outcome [1] | outcome [2] | outcome [3] | outcome [4] | outcome [5]

Cc1cc(/C=N/n2cnnc2)c(C)n1-c1cc(Cl)ccc1Cl
inactive: outcome [1] | outcome [2] | outcome [3] | outcome [5]
active: current potentiation [4] 18.5%

N#Cc1ccccc1OCCN1C(=O)c2ccccc2C1=O
inactive: outcome [1] | outcome [2] | outcome [3] | outcome [4] | outcome [5]

O=C(CN(CCO)c1ccccc1)Nc1cccc(S(=O)(=O)N2CCCC2)c1
inactive: outcome [1] | outcome [3] | outcome [4] | outcome [5]
active: potentiation [2] 22.5%

O=C(NC1CCCC1)C(=O)N(Cc1cccnc1)C(C(=O)NC1CCCC1)c1ccco1 (stereo not given)
active: potentiation [2] 35%
inactive: outcome [1] | outcome [3] | outcome [4] | outcome [5]

CS(=O)(=O)N1CCc2cc(-c3csc(NC(=O)C(c4ccccc4)c4ccccc4)n3)ccc21
inactive: outcome [1] | outcome [2] | outcome [3] | outcome [4] | outcome [5]

COc1ccccc1N1CCN(C(=O)C2CCN(C(=O)c3cccc(Cl)c3)CC2)CC1
inactive: outcome [1] | outcome [2] | outcome [3] | outcome [4] | outcome [5]

Cc1nn(Cc2ccc(Cl)cc2)c(C)c1NC(=O)c1cc(-c2ccco2)on1
inactive: outcome [1] | outcome [2] | outcome [3] | outcome [4] | outcome [5]

S=C(NCCc1ccccc1)N/N=C/C1CCCCC1
inactive: outcome [1] | outcome [2] | outcome [3] | outcome [4] | outcome [5]

Cc1nc(-c2ccc(NC(=O)Cc3ccccc3)cc2)cs1
inactive: outcome [1] | outcome [2] | outcome [3] | outcome [4] | outcome [5]
